Bioassay records: PubChem, several laboratories
Rin1 Abl inh – blocks binding of human Rin1 to Abl | P00519+Q13671 | TR-FRET Rin1/Abl binding, biochemical | inhibition, % at 7.35 µM | 360,000 compounds, 0.4% hits | AID 588664; in the data active = inhibition above about 5%, passing the limit was not always enough
B2AR ag – human beta-2 adrenergic receptor agonism by FAP. response, % (no concentration beside the values). AID 504454. 340,000 compounds, 0.43% hits. P07550. Am2.2-beta2AR cells, FAP receptor internalization, flow cytometry;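 active = response above a set limit, near 3 SD of response in nonfluorescent compounds, cut at about 42% in these data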
MBD2 inh – inhibitors of human MBD2 binding to methylated oligonucleotide; Q9UBB5; TR-FRET; inhibition, % at 4.4 µM; 370,000 compounds, 0.31% hits; AID 686964; in the data active = inhibition above about 13%
Arrestin-AP2 inh – human beta-arrestin and AP2 interaction inhibition. inhibition, % at 10 µM. 340,000 compounds, 0.31% hits. AID 504490. FITC-arrestin peptide / GST-AP2 beads, flow cytometry; AP2 beta2 appendage carries R879A mutation;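 active = inhibition above a set limit, near 3 SD of compounds lacking own fluorescence, cut at about 54% in these data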
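System: GST-AP2 R879A glutathione beads | Also added: FITC-arrestin peptide, 50 nM | Times: 12 min plus 1 h, RT | Signal: Bead flow cytometry, FITC channel | Buffer or medium: PBS with 0.05% Tween 20 and 0.1% BSA | Read-out basis: Percent drop in bead-associated FITC signal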
UHRF1 MBD2 ctr – human UHRF1 methylated DNA binding inhibitors; UHRF1 binding to methylated oligo, TR-FRET; inhibition, % at 4.4 µM; 370,000 compounds, 0.75% hits; AID 687016; in the data active = inhibition above about 21%;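 note: UHRF1 SRA domain binding a hemimethylated CpG hairpin DNA probe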
ABHD5 PLIN5 PPI – inhibitors of human ABHD5-perilipin-5 interaction | Q00G26+Q8WTS1 | Split G. princeps luciferase complementation, luminescence, 4 h | inhibition, % at 4 µM | 360,000 compounds, 0.78% hits | AID 602281;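 active = inhibition above the mean inhibition across every tested compound plus 3 SD, cut at about 22% in these data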
Rin1 Abl conf – Rin1-Abl interaction inhibition confirmation. TR-FRET Rin1-Abl binding, purified proteins. shares compounds with Rin1 Abl inh. 1,300 compounds, 49% hits. inhibition, % at 7.35 µM
GFP quencher – counter-screen for Rin1-Abl inhibitors: GFP fluorescence quenchers. shares compounds with Rin1 Abl inh. inhibitors/quenchers counterscreen. inhibition, % at 6.75 µM. 1,300 compounds, 8.5% hits. AID 602125;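 note: ABL1-eGFP fusion protein alone without its partner RIN1-SBP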
GFP quench dose – GFP fluorescence interference dose response. 230 tested, under 10 active. IC50, µM. shares compounds with Rin1 Abl inh. GFP fluorescence interference/quenching counterscreen. AID 602182; call rule not given here;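 note: ABL1-eGFP fusion protein alone without its RIN1 binding partner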
Of the large screens only hits and unclear results are named; the others gave an inactive call (follow-up assays come after a bar, where shown). Rows were chosen to be rich in hits. Some 2.5% of all compounds tested hit in one or more screens of this group. Cut-off read from the data, not from the text of the source, unless noted: active = inhibition above about 6.5%; inactive = the rest.

CCOC(=O)C1CCN(C(=O)c2cccc(NC3=NC4CS(=O)(=O)CC4S3)c2)CC1 (stereo not drawn)	Rin1 Abl inh 18.4 | Rin1 Abl conf 15.1 | GFP quencher inactive
COc1ccc2nc(NC(=O)CN3C(=O)NC4(CCCCC4)C3=O)sc2c1	none
CNC(=O)C[C@@H]1CC[C@@H]2[C@H](COc3ccc(NC(=O)c4cccc(F)c4)cc3C(=O)N2C)O1	none (no result: Rin1 Abl inh, B2AR ag, Arrestin-AP2 inh, ABHD5 PLIN5 PPI)
O=C(c1ccc(OC2CCN(C/C=C/c3ccccc3)CC2)cc1)N1CCCC1	none
COc1ccc(C(C)=O)cc1Cn1c(C)c(C(=O)NCc2ccc(C(C)C)cc2)sc1=O	none (no result: B2AR ag, Arrestin-AP2 inh)
COC(=O)[C@]1(C#N)CC(=O)N(Cc2ccc(Cl)cc2)[C@@H]1c1ccccc1	none (no result: Rin1 Abl inh, B2AR ag, Arrestin-AP2 inh, ABHD5 PLIN5 PPI)
C/C(=N/NC(=O)c1cc(O)c(O)c(O)c1)c1ccc([N+](=O)[O-])cc1	Rin1 Abl inh 41, UHRF1 MBD2 ctr 22 | Rin1 Abl conf 46 | GFP quencher 21
CN(Cc1ccccn1)C(=O)C1CCC(=O)N(Cc2cccc(F)c2)C1 (stereo not drawn)	none
Cc1ccc(Nc2nc(N)nc(CSc3nnc(-c4ccncc4)o3)n2)cc1	Rin1 Abl inh 9.6 | Rin1 Abl conf 10 | GFP quencher inactive
CCn1cc(C(=O)N2CCN(c3cccc(Cl)c3)CC2)c2cc(OC)c(OC)cc2c1=O	none
Cc1ccc(C(=O)N2CC(C)CC(C)C2)cc1NC1=NC2CS(=O)(=O)CC2S1 (stereo not drawn)	Rin1 Abl inh 22.4 | Rin1 Abl conf 26.4 | GFP quencher inactive | GFP quench dose inactive
O=C(CSc1nc2ccccc2c(=O)[nH]1)Nc1ccc(S(=O)(=O)N2CCCC2)cc1	Rin1 Abl inh 8.9 | Rin1 Abl conf inactive | GFP quencher inactive
O=C(Cc1ccccc1)Nc1nnc(-c2cccs2)s1	Rin1 Abl inh 9.4 | Rin1 Abl conf inactive | GFP quencher inactive
Cc1ccc(OC[C@@H](O)CN2CCC(C(O)(c3ccccc3)c3ccccc3)CC2)cc1	none (no result: Rin1 Abl inh, B2AR ag, Arrestin-AP2 inh, ABHD5 PLIN5 PPI)
CCc1nc2c(oc3ccccc32)c(=O)[nH]1	none
CCOC(=O)N1CCC(Nc2ncnc3c2cnn3-c2ccccc2)CC1	Rin1 Abl inh 9.9 | Rin1 Abl conf inactive | GFP quencher inactive
O=C1CCCC2=C1C1(O)C(=O)c3ccccc3C1(O)O2 (stereo not drawn)	Rin1 Abl inh 19 | Rin1 Abl conf 9.1 | GFP quencher inactive
COc1ccc(OC)c(CN2CCN(S(=O)(=O)c3ccc(NC(C)=O)cc3)CC2)c1	Rin1 Abl inh 10.5 | Rin1 Abl conf inactive | GFP quencher inactive
CC1=NN(c2ccccc2)C(=O)/C1=C/c1cccc(C)c1	Rin1 Abl inh 9.4 | Rin1 Abl conf inactive | GFP quencher inactive
Cc1ccc(-n2c(SCC(=O)Nc3ccc(Oc4ccccc4)cc3)nnc2-c2ccco2)cc1	none (no result: Rin1 Abl inh, B2AR ag, Arrestin-AP2 inh, ABHD5 PLIN5 PPI)
O=C(Cc1n[nH]c(=O)c2ccccc12)Nc1ccc(-c2nnc3n2CCCCC3)cc1	none
CN(CC#Cc1ccccc1)C(N)=NC(=O)/C=C/c1cccc(C(F)(F)F)c1	none (no result: Rin1 Abl inh, B2AR ag, Arrestin-AP2 inh, ABHD5 PLIN5 PPI)
CC1(Cc2ccc3c(c2)OCO3)C(=O)Nc2ccc(-c3cccc(C(F)(F)F)c3)cc21 (stereo not drawn)	Rin1 Abl inh 7.7 (no result: B2AR ag, Arrestin-AP2 inh) | Rin1 Abl conf inactive | GFP quencher inactive
COc1cccc(-c2nnn(CCC(=O)O)n2)c1	none
COc1cccc(OC)c1NC(=O)OCCN1CCCC12CCC(c1ccccc1)CC2 (stereo not drawn)	none (no result: Rin1 Abl inh, B2AR ag, Arrestin-AP2 inh, ABHD5 PLIN5 PPI)
CC1(c2nnc(-c3ccncc3)o2)CC(c2ccc([N+](=O)[O-])cc2)=NO1 (stereo not drawn)	Rin1 Abl inh 17.9 | Rin1 Abl conf 20.6 | GFP quencher inactive
CC1(C(=O)NS(=O)(=O)c2cccc(OC(F)F)c2)CCN1C(=O)C/C=C/c1ccccc1 (stereo not drawn)	none (no result: B2AR ag, Arrestin-AP2 inh)
COc1cc(CN2C[C@@H](CO)O[C@@H](n3cnc4c(NCc5ccc(F)cc5)ncnc43)C2)cc(OC)c1OC	Rin1 Abl inh 11 (no result: B2AR ag, Arrestin-AP2 inh) | Rin1 Abl conf 6.5 | GFP quencher inactive
CCC(CC)CN1CCC(CN2C(=O)C(=O)NC[C@@H]2CC(C)C)CC1	Rin1 Abl inh 19 (no result: B2AR ag, Arrestin-AP2 inh) | Rin1 Abl conf 14 | GFP quencher inactive
Cc1ccc(NC(=O)c2ncc(Cl)c(Cl)c2Cl)cc1C	none
COc1ccc(/C=C/CN2CCC(Oc3ccc(C(=O)N4CCCCC4)cc3)CC2)cc1	Rin1 Abl inh 7.2 | Rin1 Abl conf inactive | GFP quencher inactive
O=c1cc(CO)oc(CN2CCN(CCO)CC2)c1O	Rin1 Abl inh 6.5 | Rin1 Abl conf inactive | GFP quencher inactive
CC1CCN(C(=O)c2ccc(N3CCOCC3)c([N+](=O)[O-])c2)CC1	Rin1 Abl inh 8.9 | Rin1 Abl conf inactive | GFP quencher inactive
Cn1c(=O)c([N+](=O)[O-])c(NCCCn2ccnc2)c2ccccc21	none
C#CCOCCOCCOCCNc1nc(N2CCN(C(=O)CCCCCCCCCCNC(=O)Cn3cc(CCCCCN)nn3)CC2)nc(N2CCN(C(=O)CCCCCCCCCCNC(=O)[C@@H](CCSC)n3cc(CCO)nn3)CC2)n1	Rin1 Abl inh 14, B2AR ag 75, ABHD5 PLIN5 PPI 57 (no result: MBD2 inh, UHRF1 MBD2 ctr) | Rin1 Abl conf 13 | GFP quencher inactive
O=C(NCCO)c1ccc2nc(-c3ccco3)c(-c3ccco3)nc2c1	Rin1 Abl inh 10.0, UHRF1 MBD2 ctr 41.8 | Rin1 Abl conf inactive | GFP quencher 13.5
CN(CC(=O)Nc1ccc(Cl)c(Cl)c1)C(=O)/C=C/c1ccc(F)cc1	Rin1 Abl inh 9.5 | Rin1 Abl conf inactive | GFP quencher inactive
Cc1[nH]c(=O)[nH]c1C(=O)CCCCC(=O)O	Rin1 Abl inh 88.6 | Rin1 Abl conf 97.7 | GFP quencher inactive | GFP quench dose inactive
C=CCNc1ncnc2c1ncn2[C@H]1CN(Cc2ccc(-c3ccccc3)cc2)C[C@@H](CO)O1	Rin1 Abl inh 19 (no result: B2AR ag, Arrestin-AP2 inh) | Rin1 Abl conf 17 | GFP quencher inactive | GFP quench dose inactive
Cc1ccccc1N1CCN(S(=O)(=O)c2ccc3c(c2)oc(=O)n3C)CC1	none (no result: Rin1 Abl inh, B2AR ag, Arrestin-AP2 inh, ABHD5 PLIN5 PPI)
CCOc1ccc(/C=N/Nc2cc(N3CCOCC3)ncn2)c(O)c1	Rin1 Abl inh 8.3 (no result: B2AR ag, Arrestin-AP2 inh) | Rin1 Abl conf inactive | GFP quencher inactive
NC(=O)C1CCN(c2nc(-c3ccc4c(c3)CCO4)cs2)CC1	none (no result: Rin1 Abl inh, B2AR ag, Arrestin-AP2 inh, ABHD5 PLIN5 PPI)
CC(C)C(NS(=O)(=O)c1cccc2nsnc12)C(=O)NC1CCCCC1C (stereo not drawn)	none (no result: MBD2 inh, UHRF1 MBD2 ctr)
CC1CCCCC1NC(=O)COC(=O)c1cc(=O)[nH]c2ccccc12 (stereo not drawn)	none
O=C(C1CCC1)n1ccc2ccc(-c3ccc4ccn(Cc5ccccc5)c4c3)cc21	none (no result: Rin1 Abl inh, B2AR ag, Arrestin-AP2 inh, ABHD5 PLIN5 PPI)
COc1cc(NC(=O)Cn2c(=O)n(CC3CCCO3)c(=O)c3cc(OC)c(OC)cc32)cc(OC)c1 (stereo not drawn)	none
O=C(C1=COCCO1)N(Cc1nnc(-c2ccccc2Cl)o1)C1CC1	Rin1 Abl inh 8.2 | Rin1 Abl conf inactive | GFP quencher inactive
CC(=O)c1sc(NC(=O)c2ccc(Br)o2)nc1C	Rin1 Abl inh 12 | Rin1 Abl conf inactive | GFP quencher inactive
CC(C)C(=O)N1C2CCC1CC(O)(c1ccc(F)cc1)C2 (stereo not drawn)	Rin1 Abl inh 7.0 | Rin1 Abl conf inactive | GFP quencher inactive
